Compound activity from PubChem.
EP2 mod: EP2 receptor modulators, cAMP readout, primary screen, cell-based, HTRF cAMP, PGE2 stimulation | EP2-expressing cells, cAMP HTRF FRET, PGE2 co-stimulation | induction, % at 25 µM | Prostaglandin E2 receptor EP2 subtype (Homo sapiens), P43116 | actives 0.83% (n = 260,000);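 active = compounds whose cAMP rise, as percent of the full-agonist control response, exceeds 60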;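 also: rat C6 glioma line stably carrying human EP2 under a CMV promoter; the protocol text gives 20 µM as final concentration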
Target sequence (P43116 whole entry, looked up): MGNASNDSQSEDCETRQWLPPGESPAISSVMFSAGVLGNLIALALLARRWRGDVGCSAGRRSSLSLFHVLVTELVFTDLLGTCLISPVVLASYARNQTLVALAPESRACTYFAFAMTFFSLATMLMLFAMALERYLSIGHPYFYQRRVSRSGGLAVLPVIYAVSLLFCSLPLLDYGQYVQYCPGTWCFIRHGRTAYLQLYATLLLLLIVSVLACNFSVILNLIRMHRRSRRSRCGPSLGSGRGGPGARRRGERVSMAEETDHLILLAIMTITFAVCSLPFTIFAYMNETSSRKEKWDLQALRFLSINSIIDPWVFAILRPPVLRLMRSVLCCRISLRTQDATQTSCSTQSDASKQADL
Exocytosis inh: LAMP-1 surface exposure blockers, TALL-104 cells – cell-based, flow cytometry, MLPCN library, primary screen. TALL-104 LAMP-1 surface exposure; cells stimulated with thapsigargin and PMA. inhibition, % at 10 µM. actives 0.66% (n = 360,000);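 active = inhibition above about 55%, limit read from the data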
MC4R antagonist: MC4R antagonists of cAMP signaling, primary screen, cell-based, TR-FRET, antagonist arm of biased-ligand search. inhibition, % at 6.5 µM. Melanocortin receptor 4 (Homo sapiens), P32245. MC4R-expressing cells, MTII-stimulated cAMP, LANCE TR-FRET. actives 0.48% (n = 360,000);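 active = inhibition above its plate's cutoff, the mean of tested wells on that plate plus 3 SD, cut at about 29% in these data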
Target sequence (P32245 whole entry, looked up): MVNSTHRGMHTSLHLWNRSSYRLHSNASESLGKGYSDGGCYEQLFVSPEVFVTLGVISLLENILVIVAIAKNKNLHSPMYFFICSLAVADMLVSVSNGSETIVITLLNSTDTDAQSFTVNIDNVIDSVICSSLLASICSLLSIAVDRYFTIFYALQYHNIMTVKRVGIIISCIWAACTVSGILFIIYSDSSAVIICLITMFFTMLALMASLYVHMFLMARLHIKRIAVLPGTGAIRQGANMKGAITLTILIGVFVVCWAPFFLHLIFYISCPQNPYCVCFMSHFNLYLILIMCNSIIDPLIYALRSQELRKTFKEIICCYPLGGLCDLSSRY
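Assay system: human MC4R-expressing U2OS cells; reagent: Melanotan II stimulation of cells; dosing: 6.5 µM single dose; timing: compound 30 min, challenge 1 h, detection 1 h; signal: TR-FRET cAMP assay; replicates: one well per compound, no replicates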
MC4R ag barr: MC4R agonists recruiting beta-arrestin, primary screen, cell-based, luminescence, agonist arm of biased-ligand search; Melanocortin receptor 4 (Homo sapiens), P32245; U2OS MC4R beta-arrestin complementation; percent of melanotan II response, DMSO zero; activation, % at 8.9 µM; actives 0.98% (n = 360,000); AID 540308, 2011;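 active = activation above a per-plate cutoff, the mean activation of sample wells on that plate plus 3 SD, cut at about 8% in these data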
EP2 antag: human EP2 receptor antagonists, primary screen, TR-FRET cAMP, C6 glioma cells; Prostaglandin E2 receptor EP2 subtype (Homo sapiens), P43116; C6 glioma cells expressing human EP2; cells stimulated with saturating PGE2; inhibition, % at 25 µM; actives 0.52% (n = 260,000); AID 1422, 2008;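 active = percent inhibition above 40 after rounding to a whole number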;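 also: rat C6 glioma host cells with rolipram phosphodiesterase inhibitor present; the protocol text gives 20 µM as final concentration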
T cell modulator: modulators of CD8 T cell-vesicle binding, primary screen, mouse 2C CD8+ T cells, flow cytometry | 2C CD8+ T cell-vesicle binding; stronger effect = lower value | response (vesicle binding), % at 7 µM | actives 0.068% (n = 330,000) | AID 2052, 2009;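 active = response, share of CD8 T cells binding vesicles, and their 90th percentile fluorescence all below set limits, cut at about 80% in these data, passing the limit was not always enough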;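 also: values below 100% mean blocked vesicle binding to the CD8+ T cells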
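Incubation: binding step 1.5 h, 37 °C, antibody labelling 20 min, ice; system: murine 2C transgenic CD8+ T lymphocytes; technique: cytometric PE anti-B7-1 and Alexa647 anti-CD8 signals after 1% paraformaldehyde fixation; also added: QL9-charged Drosophila Ld/ICAM-1/B7-1 vesicles; control set: naked versus QL9-loaded vesicles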
cAMP nonselect: nonselective cAMP signaling inhibitors, parental cells, counter-screen for MC4R biased antagonist project, cell-based, TR-FRET, U2OS, forskolin, triplicate; AID 602193, 2012; shares compounds with MC4R antagonist; inhibition, % at 6.5 µM; actives 26% (n = 1,600); LANCE TR-FRET;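 active = mean inhibition over triplicates above the low-control well mean plus 3 SD, set per campaign, cut at about 13% in these data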;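 also: signal is single emission at 671 nm which falls as cellular cAMP rises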
MC4R antag conf: MC4R cAMP antagonists, retest, confirmation, cell-based, TR-FRET | shares compounds with MC4R antagonist | MC4R-expressing cells, MTII-stimulated cAMP | inhibition, % at 6.5 µM | actives 27% (n = 1,600); in the data active = inhibition above about 29%
Large screens that a line does not name were inactive (follow-up assays come after a bar, where shown). Compounds with a hit are over-represented: about 2.6% of the library has one in this group of screens.

O=C(OC1CCOC1=O)c1cc(-c2ccc(Cl)cc2)nc2ccccc12 (stereo not drawn)	MC4R antagonist 35 | cAMP nonselect 17 | MC4R antag conf inactive
CC(NS(=O)(=O)c1ccc(Br)cc1)c1ccccc1 (stereo not drawn)	none (no result: EP2 mod, EP2 antag)
Cn1c(=O)c2c(SCc3ccccn3)nc(C3CC3)nc2n(C)c1=O	none
CN(C)S(=O)(=O)N1CCN(CC(=O)Nc2cc(Cl)ccc2Cl)CC1	none
COc1cccc(-n2c(C)cc(/C=C3/C(=N)N4C(=NC3=O)SN=C4S(C)(=O)=O)c2C)c1	MC4R antagonist 29 | cAMP nonselect inactive | MC4R antag conf inactive
COC(=O)CNC(c1ccccc1)c1cc(Br)ccc1N (stereo not drawn)	MC4R antagonist 31 | cAMP nonselect inactive | MC4R antag conf inactive
Cc1cccc(NC(=O)Nc2ccc3c(c2)N(C)C(=O)CS3)n1	none
CCn1nc(C)cc1-c1nnc(Sc2ncc([N+](=O)[O-])s2)n1C	MC4R antagonist 45.7 (no result: EP2 mod, EP2 antag) | cAMP nonselect 28.0 | MC4R antag conf 57.5
CCOC(=O)c1cc(-c2csc(-c3cccc(Cl)c3)n2)on1	none
CCOC(=O)C(C)(C)N(Cc1ccc(C)cc1)S(=O)(=O)c1ccc(Cl)c([N+](=O)[O-])c1	MC4R antagonist 31 | cAMP nonselect 20 | MC4R antag conf 52
O=C(c1ccc2ccccc2c1)c1c[nH]cc1-c1ccccc1	none
Cc1ccccc1CNC(=O)c1ccc(Cl)c([N+](=O)[O-])c1	MC4R antagonist 31 | cAMP nonselect 20 | MC4R antag conf 42
O=C(O)c1cc(-c2cccnc2)nc2ccc(Br)cc12	MC4R antagonist 49 | cAMP nonselect 42 | MC4R antag conf 68
CN(C)Cc1ccccc1C(O)(c1ccccc1)c1ccccc1	none (no result: EP2 mod, EP2 antag)
O=S(=O)(Cc1cc(Cl)nc(-c2ccncc2)n1)c1ccccc1	MC4R antagonist 42 | cAMP nonselect inactive | MC4R antag conf inactive
O=C(Nc1cc(F)cc(F)c1)c1sc(Cl)nc1-c1ccccc1	MC4R antagonist 31 | cAMP nonselect inactive | MC4R antag conf inactive
CN(C)c1ccc(C=Cc2nccc3ccccc23)cc1	none (no result: EP2 mod, MC4R antagonist, MC4R ag barr, EP2 antag, T cell modulator)
N#CC1(NC(=O)Cn2ncc(Cl)c(Cl)c2=O)CCCCC1	MC4R antagonist 35 (no result: EP2 mod, EP2 antag) | cAMP nonselect 25 | MC4R antag conf 37
CS(=O)(=O)c1ccc(C(=O)OCC(=O)NC(=O)C2COc3ccccc3O2)cc1[N+](=O)[O-] (stereo not drawn)	MC4R antagonist 30.8 (no result: EP2 mod, EP2 antag) | cAMP nonselect inactive | MC4R antag conf inactive
CN(CC(=O)Nc1ccccc1Cl)C(=O)COC(=O)c1ccc([N+](=O)[O-])cc1Cl	none (no result: EP2 mod, EP2 antag)
Cc1cc(C(=O)O)ccc1-n1c(C)cc(/C=C(/C#N)C(=O)Nc2ccccc2)c1C	MC4R antagonist 31 | cAMP nonselect inactive | MC4R antag conf inactive
COc1ccc(-c2c(C#N)c(N)nc3sc(C(=O)c4ccccc4)c(N)c23)cc1	none
CC(C)Sc1cc(Cl)nc(NC(=O)Nc2ccccc2)n1	MC4R antagonist 30.6 (no result: EP2 mod, EP2 antag) | cAMP nonselect 17.0 | MC4R antag conf 39.5
Cc1ccc(NC(=O)c2sc(Cl)nc2-c2ccccc2)cc1C	MC4R antagonist 43 | cAMP nonselect 16 | MC4R antag conf 46
COc1ccc(NC(=O)NCc2ccco2)c(OC)c1	MC4R antagonist 32.6 | cAMP nonselect inactive | MC4R antag conf inactive
COc1ccc(N2CCN(C(CNC(=O)C(=O)NCc3ccc4c(c3)OCO4)c3ccco3)CC2)cc1 (stereo not drawn)	MC4R antagonist 29.0 | cAMP nonselect inactive | MC4R antag conf inactive
Cc1ccc(OC(C)C(=O)N(C)Cc2ccccc2)c([N+](=O)[O-])n1 (stereo not drawn)	none (no result: EP2 mod, EP2 antag)
CN(C(=O)COC(=O)c1nc(Cl)c(Cl)c(Cl)c1Cl)C1CCS(=O)(=O)C1 (stereo not drawn)	MC4R antagonist 43 (no result: T cell modulator) | cAMP nonselect 15 | MC4R antag conf 38
Cc1cc(C)c(C(=O)/C=C/C=C/c2ccccc2)c(=O)[nH]1	none
CCOC(=O)Cc1csc(NS(=O)(=O)c2cc(Cl)ccc2Cl)n1	none (no result: EP2 mod, EP2 antag)
Cn1c(-c2ccccc2)n[nH]c1=S	MC4R antagonist 33 | cAMP nonselect inactive | MC4R antag conf inactive
COc1ccccc1N1CCN(Cc2cccs2)CC1	none (no result: EP2 antag)
CS(=O)(=O)c1ccc(C(=O)OCC(=O)NC(=O)C2CCCCC2)cc1[N+](=O)[O-]	MC4R antagonist 33.3 | cAMP nonselect 25.3 | MC4R antag conf 42.6
Cc1c(Cl)sn(-c2ccc(Cl)cc2)c1=O	Exocytosis inh 92, MC4R antagonist 73, EP2 antag 117 (no result: T cell modulator) | cAMP nonselect inactive | MC4R antag conf 70
Cc1cc2cc(C(c3nnnn3CC3CCCO3)N3CCCc4ccccc43)c(=O)[nH]c2cc1C (stereo not drawn)	none (no result: T cell modulator)
CC1CCC/C(=N\NS(=O)(=O)c2ccccc2)C1 (stereo not drawn)	MC4R antagonist 37 | cAMP nonselect inactive | MC4R antag conf inactive
CCOC(=O)C1CCCN(c2ncnc3c2[nH]c2cccc(OC)c23)C1 (stereo not drawn)	none (no result: Exocytosis inh, MC4R antagonist, MC4R ag barr, T cell modulator)
COc1ccc(N2CCN(C(c3cccs3)C(C)NC(=O)c3ccc4c(c3)OCO4)CC2)cc1 (stereo not drawn)	MC4R antagonist 34.5 | cAMP nonselect inactive | MC4R antag conf inactive
S=c1[nH]nc(-c2cccc(Br)c2)o1	MC4R antagonist 46, EP2 antag 53 | cAMP nonselect 16 | MC4R antag conf inactive
O=C(Nc1nnc(Cc2ccccc2)s1)C1CCC1	none (no result: EP2 mod, EP2 antag)
CC(=O)N(C)[C@H]1C[C@@H](c2ccccc2)N(C(C)=O)C[C@H]1CO	none (no result: EP2 mod, MC4R antagonist, MC4R ag barr, EP2 antag, T cell modulator)
Nc1nc2c(s1)COc1ccccc1-2	none
O=C(OCc1cnc(Cl)s1)c1ccccc1Cl	none
Cc1ccccc1OCCC(=O)OCC(=O)Nc1cc(S(=O)(=O)N2CCOCC2)ccc1Cl	MC4R antagonist 35 | cAMP nonselect inactive | MC4R antag conf inactive
Cc1ccc(C2=CC(c3ccc(C)cc3)n3ncnc3N2)cc1 (stereo not drawn)	none (no result: EP2 mod)
CC(C)OP(=O)(OC(C)C)/C(C=O)=N\Nc1ccc([N+](=O)[O-])cc1	MC4R antagonist 39 | cAMP nonselect inactive | MC4R antag conf inactive
